In PubChem BioAssay AID720702 (The Scripps Research Institute Molecular Screening Center, 2013):
Hit rate of the full screen: of about 370,000 compounds, about 1,200 (0.32%) were called active.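 The calls were made as follows: active = inhibition above the mean of all tested compounds plus 3 SD, set per campaign (cut at about 25% in these data); inactive = the rest.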 Shown is part of a subset that was picked to be rich in actives.

Target: Tyrosyl-DNA phosphodiesterase 2 (Homo sapiens) (UniProt O95551)
Assay: blockers of TDP2 phosphodiesterase activity – biochemical, epi absorbance, recombinant enzyme, primary screen (AID 720702);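 also: 0% = DMSO with enzyme and 100% = buffer with substrate but no TDP2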
Settings: recombinant TDP2, T5PNP hydrolysis, p-nitrophenol absorbance 415 nm; at 12.8 µM; hits give high values
In short: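 test system = human TDP2 enzyme | input = TDP2 enzyme at 120 nM final | medium = 50 mM Tris-HCl pH 7.5 with Mg2+, KCl, DTT, BSA | also added = T5PNP substrate, 5 mM | times = 2 h at 37 °C | technique = epi absorbance | benchmarks = high control without enzyme, low control DMSO plus TDP2 | replication = each compound tested once, singlicate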

Tyrosyl-DNA phosphodiesterase 2 (Homo sapiens), sequence (O95551 whole entry, looked up): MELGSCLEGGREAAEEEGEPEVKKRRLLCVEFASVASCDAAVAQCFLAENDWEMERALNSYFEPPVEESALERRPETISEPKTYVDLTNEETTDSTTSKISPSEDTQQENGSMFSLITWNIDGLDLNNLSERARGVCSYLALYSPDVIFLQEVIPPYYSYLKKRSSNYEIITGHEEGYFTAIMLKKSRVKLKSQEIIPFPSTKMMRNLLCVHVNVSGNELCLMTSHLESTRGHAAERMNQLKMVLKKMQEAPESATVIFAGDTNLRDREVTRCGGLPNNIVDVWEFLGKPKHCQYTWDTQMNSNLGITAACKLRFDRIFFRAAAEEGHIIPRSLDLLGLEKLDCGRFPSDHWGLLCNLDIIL

inhibition, inactive:
CCN(CC)C(=O)[C@H]1C[C@H](CC(=O)NCC23CC4CC(CC(C4)C2)C3)C(=O)N2CCc3c([nH]c4cc(CCC(=O)N(C)C)ccc34)[C@]12C -4.89%
O=C(CSc1nc2sc3c(c2c(=O)n1-c1ccccc1)CCCC3)NN=Cc1ccc(OCc2ccccc2)cc1 8.18%
C=CCN(Cc1ccc2c(c1)OCO2)C(C#CC1CC1)C(C)(C)C (centres undefined) 0.99%
CN(C)c1ccc(C(CC(=O)O)C(=O)O)cc1 (centres undefined) -4.74%
COC(=O)[C@]12C[C@H](CC(=O)NCCc3ccccc3OC)C(=O)N(Cc3ccccc3)C1=C[C@H](C(C)C)O[C@@H]2C1CC1 -7.01%
O=C(CN1C(=O)CSC1=O)N1CCCC(Nc2ccc(F)cc2)C1 (centres undefined) -8.75%
Cc1cc(C)nc(SC2CCCCC2NS(=O)(=O)c2ccc(Cl)cc2)n1 (centres undefined) 4.56%
Cc1ccc(-n2c(COc3ccccc3)nnc2SCC(=O)Nc2ccc3c(c2)OCCO3)cc1 -5.97%
Cc1nc([N+](=O)[O-])cn1CC(=O)Nc1ccc(Cl)cc1 7.84%
COc1ccc(-c2[nH][nH]c(=O)c2NC(=O)c2ccc([N+](=O)[O-])cc2)cc1 19.5%
O=[N+]([O-])c1ccc(NS(=O)(=O)c2ccccc2)c(Cl)c1 -17.4%
CCSC(C)CC1C/C(=N/O)c2c(C)noc2C1 (centres undefined) 4.33%
CC(C)C(C#CC1CC1)N(Cc1ccc2c(c1)OCO2)C(N)=NC(=O)/C=C/c1cccc(C(F)(F)F)c1 (centres undefined) 4.77%
O=C(OCC(=O)N1CCOCC1)c1ccc(N2CCOCC2)c([N+](=O)[O-])c1 -4.23%
Cc1sc2nc(SCC(=O)c3ccc(O)c(O)c3)n(Cc3ccco3)c(=O)c2c1C -1.34%
COC1=C[C@H](C(=O)NCCNC(C)=O)[C@H](C)[C@@H](c2ccccc2)CC1=O 6.52%
COCCCNC(=O)c1ccc(CNS(=O)(=O)c2ccc(NC(C)=O)cc2)cc1 -0.2%
COC(=O)C1CN(CCc2ccccc2)CCS(=O)(=O)N1Cc1cccc(Cl)c1 (centres undefined) 6.91%
CCc1ccc(NC2Nc3cc(C)nn3S2)cc1 (centres undefined) -7.9%
CCCn1c2ccccc2c2cnn(CC(=O)NCCCN3CCCCC3CC)c(=O)c21 (centres undefined) -29.8%
CCOC(=O)C1=C(C)c2ccccc2OC1C(=O)OCC (centres undefined) -3.4%
CC1(C)OC(=O)C(=CSc2ccc(C(C)(C)C)cc2)C(=O)O1 -0.61%
O=C(Nc1cc(F)cc(F)c1)OC1CCC12CCC(c1ccccc1)CC2 (centres undefined) 3%
C=CCc1cc(C)ccc1OCCCn1ccnc1 -6.81%
CCOC(=O)c1ccc(NC(=O)C2CC(=O)Nc3nc4ccccc4n32)cc1 (centres undefined) -14.1%
COc1ccc([N+](=O)[O-])cc1C1NN=C(c2cccc3ccccc23)S1 (centres undefined) 3.04%
O=C(Cn1cnc2ccccc2c1=O)NNC(=O)c1ccccc1F 4.65%
Cc1ccc(-c2nc(CS(=O)CC(=O)N3CCN(c4ncccn4)CC3)c(C)o2)cc1 (centres undefined) 0.23%
CCCCCCCCCCCCN1[C@@H](CC(C)=O)c2cc(F)cc(F)c2S1(=O)=O 2.78%
COc1ccc(C2CC=C(C(=O)O)C(c3ccccc3F)N2S(=O)(=O)c2ccc(C)cc2)cc1OC (centres undefined) -4.62%
COc1ccc(C2Nc3ccccc3C(=O)N2Cc2cccs2)cc1COc1c(C)cccc1C (centres undefined) -6.88%
Cc1coc2c(O)cc3c(c12)OC1(N2CCCCC2)C(=O)NCCCC31 (centres undefined) 24.4%
CCCCC(=O)N[C@@H]1CC[C@@]23CCCN2C(=O)CCC[C@H]3[C@H]1C -3.42%
NS(=O)(=O)c1cc(C(=O)OCC(=O)NNC(=O)c2ccccc2)ccc1Cl -0.47%
O=C(NC1CCC1)c1ccc(C#CC2CC2)cn1 4.08%
CCCCC1=CC2=CC(=O)C(C)(OC(=O)CC)C(=O)C2=CN1CCCOC(C)C (centres undefined) 13.3%
Cc1ccc(C)c(CN2CCC(CNC(=O)C3CCCN(c4ncnc5c4nc4n5CCCCC4)C3)CC2)c1 (centres undefined) -0.02%
O=C1C2C3C=CC(C4CC34)C2C(=O)N1/N=C/c1ccc(-c2ccccc2[N+](=O)[O-])o1 (centres undefined) 11.7%
Cc1ccc2nc(-c3ccc(NC(=O)CN(C)S(=O)(=O)c4ccccc4)cc3)sc2c1 -18.6%
CCN1C(=O)c2cccc3c(S(=O)(=O)Nc4ccccc4O)ccc1c23 -2.02%
O=C1OC(Oc2ccc(Br)cc2)(c2ccccc2)c2ccccc21 (centres undefined) -5.92%

inhibition, active:
C=CCn1c(N)c(C(=O)OCC(C)C)c2nc3ccccc3nc21 30.5%
Cc1ccc(Cl)cc1NC(=O)CN1CCN(S(=O)(=O)N2CCOCC2)CC1 27.6%
O=C(OCC(=O)N1CCN(c2ccccc2)CC1)c1ccc([N+](=O)[O-])s1 31.9%
COCCN1C=C2C(=O)C(C)(OC(=O)C3CCCC3)C(=O)C=C2C=C1c1ccsc1 (centres undefined) 31.4%
COc1cc(OC)cc(C(=O)OCC(=O)Nc2sccc2C(N)=O)c1 28.2%
O=C1Nc2ccc([N+](=O)[O-])cc2C1=Nc1cccc(CO)c1 36.9%
CC1CCCC(NC(=O)c2cc(-c3ccncc3)nc3ccccc23)C1C (centres undefined) 68.1%
O=C(NCc1ccccc1Cl)C(=O)NCC1CCCN1S(=O)(=O)c1cccs1 (centres undefined) 25.5%
Cc1cc(C)c(S(=O)(=O)NN=C2c3ccccc3[C@H]3Cc4csc[n+]4[C@@H]23)c(C)c1 25.7%
CC(=O)N(C1=C(Cl)C(=O)c2ccccc2C1=O)c1ccc(C(=O)O)cc1 42.4%
CC(=O)c1ccc(S(=O)(=O)N2CCC3(CC2)OCCO3)cc1 25.2%
Cc1ccccc1Cn1c2ccccc2c2cnn(CC(=O)NCc3ccco3)c(=O)c21 24.5%
Oc1ccc(N=Cc2c(O)ccc3ccccc23)cc1 29.3%
